An excerpt weighted towards active compounds, which were near 2.3% of everything screened.
OXTR ag = agonists of human oxytocin receptor; AID 2435; activation, % at 3 µM; P30559; 0.32% of 320,000 active; CHO-OTR cells, Fluo-8 calcium fluorescence; normalized: DMSO 0%, oxytocin 100%;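 active = activation above the mean of all tested compounds plus 3 SD, cutoff set per screening run, cut at about 20% in these data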;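 note: peak over basal fluorescence ratio from a 100 s FLIPR kinetic read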
V1aR counter = activates human V1a receptor in oxytocin agonist counter-screen. P37288. CHO-V1R cells, Fluo-8 calcium fluorescence, agonist mode; 0% DMSO, 100% 3 nM vasopressin. activation, % at 3 µM. 0.25% of 320,000 active;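 active = activation above the mean activation of all tested compounds plus 3 SD, per screening run, cut at about 20% in these data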;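 note: signal is peak over basal fluorescence ratio across a 100 second FLIPR read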
TAAR1 agonist = human TAAR1 agonism; activation, % at 3 µM; Q96RJ0; 0.99% of 360,000 active; AID 624467; CHO RD-HGA16 TAAR1, Fluo-8 calcium fluorescence; vehicle wells 0%, saturating PEA agonist 100%;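 active = activation above the mean activation of all test compounds in the run plus 3 SD, cut at about 38% in these data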
Target sequence (Q96RJ0 whole entry, looked up): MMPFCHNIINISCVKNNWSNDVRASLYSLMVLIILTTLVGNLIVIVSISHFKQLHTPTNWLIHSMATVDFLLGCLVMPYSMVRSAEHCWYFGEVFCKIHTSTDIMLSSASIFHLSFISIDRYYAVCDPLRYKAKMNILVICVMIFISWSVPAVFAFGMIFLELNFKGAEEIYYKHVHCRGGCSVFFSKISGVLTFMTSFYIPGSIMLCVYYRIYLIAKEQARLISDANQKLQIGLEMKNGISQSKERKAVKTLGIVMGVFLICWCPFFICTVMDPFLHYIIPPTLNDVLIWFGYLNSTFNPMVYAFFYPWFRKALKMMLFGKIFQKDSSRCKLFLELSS
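Benchmarks: low control DMSO, high control PEA (EC100); System: CHO RD-HGA16 cells carrying human TAAR1 plus Gα16; Detection: Fluo-8 fluorescence, 5 s baseline then 140 s kinetic read; Schedule: 17-24 h plating, Fluo-8 75 min 37 °C, 30 min RT; Read-out basis: % activation from peak over basal fluorescence ratio, DMSO-to-PEA scaled.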
TAAR1 antagonist = antagonists of human TAAR1. Q96RJ0. CHO RD-HGA16 TAAR1, Fluo-8 calcium fluorescence, antagonist. inhibition, % at 3 µM. 1.5% of 360,000 active;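 active = inhibition above a per-plate cutoff, the mean inhibition of test compounds on that plate plus 3 SD, cut at about 49% in these data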
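Test system – hTAAR1-expressing CHO RD-HGA16 cells, Gα16-coupled · Reagent – β-PEA at EC80 concentration, post-compound challenge · Compound dosing – 3 µM, single point · Timing – 140 s kinetic read after compound, 140 s after agonist · Detection – Fluo-8 intracellular calcium dye fluorescence, real-time kinetic reads · Control set – DMSO and EC80 PEA controls · Repeats – n of 1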
OXTR potentiate = potentiates the human oxytocin receptor response. P30559. CHO-OTR cells, Fluo-8 calcium fluorescence, potentiator mode; 0% = oxytocin EC15, 100% = EC100. activation, % at 3 µM. 0.061% of 320,000 active;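 active = activation above that plate's cutoff, the mean activation of tested compounds plus 3 SD, cut at about 6.6% in these data, passing the limit was not always enough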
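test system = CHO-OTR cells, human receptor | compound = single-point 3.0 µM | schedule = 6 min compound pre-incubation at room temperature, 100 s kinetic read | signal = Fluo-8 no-wash calcium dye fluorescence, excitation 470-495 nm, emission 515-575 nm | repeats = single well per compound, singlicate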
nonsel antag count = nonselective antagonist in TAAR1 antagonist counter-screen; AID 651780; shares compounds with TAAR1 antagonist; 77% of 2,400 active; inhibition, % at 3 µM; counterscreen cell line, calcium fluorescence, antagonist mode; in the data active = inhibition above about 22%;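 note: CHO-Ga16 host cells stimulated with ATP at an EC80 level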
TAAR1 antag conf = human TAAR1 antagonism, confirmed; shares compounds with TAAR1 antagonist; TAAR1-expressing cells, fluorescence antagonist read-out; inhibition, % at 3 µM; 40% of 2,400 active; in the data active = inhibition above about 49%;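 note: CHO-Ga16 host cells challenged with agonist PEA near its EC80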
Ga16 ag counter = nonselective Ga16 agonism, counter-screen; Ga16-expressing cells, calcium fluorescence, agonist counterscreen; shares compounds with TAAR1 antagonist; 18% of 2,400 active; activation, % at 3 µM; in the data active = activation above about 12%
TAAR1 ag counter = activates human TAAR1 in antagonist counter-screen; shares compounds with TAAR1 antagonist; hTAAR1 cell line, fluorescence activation, agonist mode; activation, % at 3 µM; 2% of 2,400 active; AID 651955; in the data active = activation above about 37%;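 note: CHO cells stably expressing TAAR1 with calcium dye readout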
Hits are given with their value.

Results for CCOc1ccccc1N(C)C(=O)c1ccc2c(=O)n3c(nc2c1)CCCCC3 ?
OXTR ag: inactive; V1aR counter: inactive; TAAR1 agonist: inactive; TAAR1 antagonist: inactive; OXTR potentiate: inactive

Results for C/C(CC(=O)Nc1cccnc1)=N\NC(=O)C(C)Oc1ccc(Cl)cc1Cl (centres undefined) ?
OXTR ag: inactive; V1aR counter: inactive; TAAR1 agonist: inactive; TAAR1 antagonist: inactive; OXTR potentiate: inactive

How did COC(=O)[C@]12CCCCC=C1N(Cc1cccc3ccccc13)C(=O)[C@H](CC(=O)N1CCC(c3ccccc3)CC1)C2 do in these assays?
TAAR1 agonist: inactive; TAAR1 antagonist: inactive

How did C=C(C)COc1ccc(-c2n[nH]c(C)c2-c2ccc(OC)cc2)c(O)c1 do in these assays?
OXTR ag: inactive; V1aR counter: inactive; TAAR1 agonist: inactive; TAAR1 antagonist: 62; OXTR potentiate: inactive; nonsel antag count: inactive; TAAR1 antag conf: inactive; Ga16 ag counter: inactive; TAAR1 ag counter: inactive

What do the screens show for `Cc1ccccc1C(=O)N1CCN(c2ccc(NC(=O)c3ccc4c(c3)OCO4)cc2)CC1`?
OXTR ag: inactive; V1aR counter: inactive; TAAR1 agonist: inactive; TAAR1 antagonist: 53; OXTR potentiate: inactive; nonsel antag count: 27; TAAR1 antag conf: inactive; Ga16 ag counter: inactive; TAAR1 ag counter: inactive

What do the screens show for `O=C(CN1CCN(c2ccccn2)CC1)Nc1ccccc1C(=O)Nc1ccccc1`?
OXTR ag: inactive; V1aR counter: inactive; TAAR1 agonist: inactive; TAAR1 antagonist: 65; OXTR potentiate: inactive; nonsel antag count: 27; TAAR1 antag conf: inactive; Ga16 ag counter: inactive; TAAR1 ag counter: inactive

How did CN(C)S(=O)(=O)c1cccc(NC(=O)COc2ccccc2C(=O)NCc2ccccc2)c1 do in these assays?
TAAR1 agonist: inactive; TAAR1 antagonist: 62.8; nonsel antag count: 24.8; TAAR1 antag conf: inactive; Ga16 ag counter: inactive; TAAR1 ag counter: inactive

What do the screens show for `CCN(CC)CCCn1c2c(c(SCC(=O)Nc3cccc(C)c3C)nc1=O)CCC2`?
OXTR ag: inactive; V1aR counter: inactive; TAAR1 agonist: inactive; TAAR1 antagonist: inactive; OXTR potentiate: inactive

How did COc1ccc(CCN2C(=O)CN=C2Nc2ccc(F)cc2)cc1OC do in these assays?
OXTR ag: inactive; V1aR counter: inactive; TAAR1 agonist: inactive; TAAR1 antagonist: inactive; OXTR potentiate: inactive

Results for Oc1ccc(/C=N/Nc2nc(-c3cccnc3)nc3ccccc23)c(O)c1 ?
OXTR ag: inactive; V1aR counter: inactive; TAAR1 agonist: inactive; TAAR1 antagonist: 81; OXTR potentiate: inactive; nonsel antag count: 23; TAAR1 antag conf: inactive; Ga16 ag counter: inactive; TAAR1 ag counter: inactive

How did CCOC(=O)c1cc(NC(=O)CN2CCCC2)cc(C(=O)OCC)c1 do in these assays?
OXTR ag: inactive; V1aR counter: inactive; TAAR1 agonist: inactive; TAAR1 antagonist: inactive; OXTR potentiate: inactive

How did CC(C)(C)C(=O)Nc1ccc(Sc2ccc([N+](=O)[O-])cc2)cc1 do in these assays?
OXTR ag: inactive; V1aR counter: inactive; TAAR1 agonist: inactive; TAAR1 antagonist: 91; OXTR potentiate: inactive; nonsel antag count: 49; TAAR1 antag conf: 60; Ga16 ag counter: inactive; TAAR1 ag counter: inactive

How did Cc1ccc(S(=O)(=O)Nc2cccc(C(=O)N3CCN(c4ccccc4O)CC3)c2)cc1F do in these assays?
OXTR ag: inactive; V1aR counter: inactive; TAAR1 agonist: inactive; TAAR1 antagonist: 61; OXTR potentiate: inactive; nonsel antag count: 24; TAAR1 antag conf: inactive; Ga16 ag counter: inactive; TAAR1 ag counter: inactive

Results for COCCCNC(=O)C[C@@H]1C[C@@]2(C(=O)OC)CCCCC=C2N(Cc2ccc(Cl)cc2Cl)C1=O ?
TAAR1 agonist: inactive; TAAR1 antagonist: inactive

Compound activity (PubChem BioAssay)
